# Experimental data from ChEMBL document CHEMBL3593159, “Identification of 5-nitrofuran-2-amide derivatives that induce apoptosis in triple negative breast cancer cells by activating C/EBP-homologous protein expression” (Bioorg Med Chem, 2015).
# How the values were obtained:
# Format in all cases: functional
# [1] = system: HCC1806; test: Cytotoxicity against human HCC1806 cells assessed as reduction in cell viability incubated for 3 days by cell-titer-Glo reagent based assay; conditions: HCC1806, 72 h
# Outline: (§1)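 Viability by CellTiter-Glo (ATP read-out). Cells plated at 3 × 10³/well in 384-well format overnight, then exposed to compound over a range (0.125–20 µM for initial series) for 3 d in RPMI 1640 with 10% FBS at 37°C, 5% CO₂. IC₅₀ fitted from dose–response curve.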
# [2] = system: HCC1143; test: Cytotoxicity against human HCC1143 cells assessed as reduction in cell viability incubated for 3 days by cell-titer-Glo reagent based assay; conditions: HCC1143, 72 h; outline: as §1
# [3] = system: HCC38; test: Cytotoxicity against human HCC38 cells assessed as reduction in cell viability incubated for 3 days by cell-titer-Glo reagent based assay; conditions: HCC38, 72 h; outline: as §1
SMILES,IC50 [1] [µM],IC50 [2] [µM],IC50 [3] [µM]
O=C(Nc1ccc(N2CCOCC2)cc1)c1ccc([N+](=O)[O-])o1,1.5,2.3,3.1
CCC1CCN(c2ccc(NC(=O)c3ccco3)cc2Cl)CC1,> 40,,
CCc1cc(I)ccc1NC(=O)c1ccc([N+](=O)[O-])o1,5.5,,
O=C(Nc1ccc(N2CCCCC2)c(Cl)c1)c1ccc([N+](=O)[O-])o1,3.5,4.5,3.8
Cc1ccc(NC(=O)c2ccc([N+](=O)[O-])o2)cc1,6.7,,
O=C(Nc1ccc(N2CCOCC2)c(Br)c1)c1ccco1,> 40,,
CC1CCN(c2ccc(NC(=O)c3ccco3)cc2)CC1,> 40,,
CCc1ccc(NC(=O)c2ccc([N+](=O)[O-])o2)cc1,5,,
O=C(Nc1ccc(N2CCCCC2)c(F)c1)c1ccco1,> 40,,
O=C(Nc1ccc(Cl)cc1)c1ccc([N+](=O)[O-])o1,5.1,,
O=C(Nc1ccc(N2CCOCC2)c(Cl)c1)c1ccc([N+](=O)[O-])o1,2.6,2.5,2
